What was measured:
Type in all cases: functional, cell-based
[1] = system: HT-29; test: Cytotoxicity against human HT-29 cells after 96 hrs under hypoxic condition by MTT assay; settings: Homo sapiens, HT-29, 96 h; read-out: IC50
Outline: (§1)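 MTT viability assay in HT-29 (high CA IX) and MDA-MB-231 (normal CA IX) cells under normoxic and hypoxic conditions; IC50 values reported.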

[2] = system: HT-29; test: Cytotoxicity against human HT-29 cells after 96 hrs under normoxic condition by MTT assay; settings: Homo sapiens, HT-29, 96 h; read-out: IC50; outline: as §1
[3] = system: MDA-MB-231; test: Cytotoxicity against human MDA-MB-231 cells after 96 hrs under hypoxic condition by MTT assay; settings: Homo sapiens, MDA-MB-231, 96 h; read-out: IC50; outline: as §1
[4] = system: MDA-MB-231; test: Cytotoxicity against human MDA-MB-231 cells after 96 hrs under normoxic condition by MTT assay; settings: Homo sapiens, MDA-MB-231, 96 h; read-out: IC50; outline: as §1

| Structure (SMILES) | IC50 [1] [µM] | IC50 [2] [µM] | IC50 [3] [µM] | IC50 [4] [µM] |
| --- | --- | --- | --- | --- |
| Cc1c(Cl)c(=O)oc2cc(-n3cc(CCO[C@H]4O[C@@H]5O[C@@]6(C)CC[C@H]7[C@H](C)CC[C@@H]([C@H]4C)[C@@]57OO6)nn3)ccc12 | 0.01 | 1.5 | 1.03 | 5.19 |
| Cc1c(Cl)c(=O)oc2cc(OCCO[C@H]3O[C@@H]4O[C@@]5(C)CC[C@H]6[C@H](C)CC[C@@H]([C@H]3C)[C@@]46OO5)ccc12 | 7.02 | 23.9 | 5.36 | 18 |
| Cc1c(Cl)c(=O)oc2cc(O[C@H]3O[C@@H]4O[C@@]5(C)CC[C@H]6[C@H](C)CC[C@@H]([C@H]3C)[C@@]46OO5)ccc12 | 0.41 | 1.28 | 1.4 | 50.5 |
| Cc1c(F)c(=O)oc2cc(-n3cc(CO[C@H]4O[C@@H]5O[C@@]6(C)CC[C@H]7[C@H](C)CC[C@@H]([C@H]4C)[C@@]57OO6)nn3)ccc12 | 7.39 | 3.35 | 2.6 | 3.47 |
| C[C@H]1[C@@H](OCCc2cn(CCCOc3ccc4c(C(F)(F)F)cc(=O)oc4c3)nn2)O[C@@H]2O[C@@]3(C)CC[C@H]4[C@H](C)CC[C@@H]1[C@@]24OO3 | 4.29 | 5.88 | 6.58 | 32.5 |
| C[C@H]1[C@@H](OCc2cn(-c3ccc4c(C(F)(F)F)cc(=O)oc4c3)nn2)O[C@@H]2O[C@@]3(C)CC[C@H]4[C@H](C)CC[C@@H]1[C@@]24OO3 | 5.33 | 5.22 | 49.6 | > 100 |
| Cc1c(F)c(=O)oc2cc(-n3cc(CCO[C@H]4O[C@@H]5O[C@@]6(C)CC[C@H]7[C@H](C)CC[C@@H]([C@H]4C)[C@@]57OO6)nn3)ccc12 | 5.66 | 9.89 | 3.36 | 3.84 |
| Cc1c(C)c2ccc(OCCCn3cc(CCO[C@H]4O[C@@H]5O[C@@]6(C)CC[C@H]7[C@H](C)CC[C@@H]([C@H]4C)[C@@]57OO6)nn3)cc2oc1=O | 0.11 | 5 | 33.2 | > 100 |
| Cc1c(C)c2ccc(OCCCO[C@H]3O[C@@H]4O[C@@]5(C)CC[C@H]6[C@H](C)CC[C@@H]([C@H]3C)[C@@]46OO5)cc2oc1=O | 3.54 | 8.71 | 7.92 | 17.1 |
| C[C@H]1[C@@H](O)O[C@@H]2O[C@@]3(C)CC[C@H]4[C@H](C)CC[C@@H]1[C@@]24OO3 [ARTENIMOL] | 18.5 | > 100 | 5.64 | 47.1 |
| COC(=O)c1cc2ccc(OCCn3cc(CCO[C@H]4O[C@@H]5O[C@@]6(C)CC[C@H]7[C@H](C)CC[C@@H]([C@H]4C)[C@@]57OO6)nn3)cc2oc1=O | 75.7 | 67.2 | 58.4 | 61 |
| Cc1c(C)c2ccc(O[C@H]3O[C@@H]4O[C@@]5(C)CC[C@H]6[C@H](C)CC[C@@H]([C@H]3C)[C@@]46OO5)cc2oc1=O | 30.3 | 11.8 | 6.44 | 78.8 |
| Cc1cc(=O)oc2cc(OCCCn3cc(CCO[C@H]4O[C@@H]5O[C@@]6(C)CC[C@H]7[C@H](C)CC[C@@H]([C@H]4C)[C@@]57OO6)nn3)ccc12 | 0.11 | 6.87 | 14.4 | 72.2 |
| Cc1c(Cl)c(=O)oc2cc(OCCn3cc(CCO[C@H]4O[C@@H]5O[C@@]6(C)CC[C@H]7[C@H](C)CC[C@@H]([C@H]4C)[C@@]57OO6)nn3)ccc12 | 2.37 | 5.28 | 7.24 | 7.53 |
| Cc1c(C)c2ccc(-n3cc(CO[C@H]4O[C@@H]5O[C@@]6(C)CC[C@H]7[C@H](C)CC[C@@H]([C@H]4C)[C@@]57OO6)nn3)cc2oc1=O | 0.02 | 2.67 | 4.85 | 23.4 |
| Cc1c(Cl)c(=O)oc2cc(-n3cc(CO[C@H]4O[C@@H]5O[C@@]6(C)CC[C@H]7[C@H](C)CC[C@@H]([C@H]4C)[C@@]57OO6)nn3)ccc12 | 1.15 | 4.27 | 24.7 | 50.5 |

| Structure (SMILES) | IC50 [1] [µM] | IC50 [2] [µM] | IC50 [3] [µM] | IC50 [4] [µM] |
| --- | --- | --- | --- | --- |
| C[C@H]1[C@@H](OCCOc2ccc3c(C(F)(F)F)cc(=O)oc3c2)O[C@@H]2O[C@@]3(C)CC[C@H]4[C@H](C)CC[C@@H]1[C@@]24OO3 | 5.59 | 54.8 | 6.14 | 15.2 |
| Cc1c(Cl)c(=O)oc2cc(OCCCn3cc(CCO[C@H]4O[C@@H]5O[C@@]6(C)CC[C@H]7[C@H](C)CC[C@@H]([C@H]4C)[C@@]57OO6)nn3)ccc12 | 1.68 | 1.19 | 6.07 | 31 |
| Cc1cc(=O)oc2cc(-n3cc(CO[C@H]4O[C@@H]5O[C@@]6(C)CC[C@H]7[C@H](C)CC[C@@H]([C@H]4C)[C@@]57OO6)nn3)ccc12 | 5.09 | 10.8 | 49.8 | 21.5 |
| Cc1cc(=O)oc2cc(OCCCO[C@H]3O[C@@H]4O[C@@]5(C)CC[C@H]6[C@H](C)CC[C@@H]([C@H]3C)[C@@]46OO5)ccc12 | 8.71 | 13.8 | 22.9 | 30 |
| CC(=O)Nc1nnc(S(N)(=O)=O)s1 [ACETAZOLAMIDE] | > 100 | > 100 | > 100 | > 100 |
| C[C@H]1[C@@H](OCCc2cn(CCOc3ccc4c(C(F)(F)F)cc(=O)oc4c3)nn2)O[C@@H]2O[C@@]3(C)CC[C@H]4[C@H](C)CC[C@@H]1[C@@]24OO3 | 4.01 | 3.58 | 14.2 | 17.9 |
| Cc1cc(=O)oc2cc(-n3cc(CCO[C@H]4O[C@@H]5O[C@@]6(C)CC[C@H]7[C@H](C)CC[C@@H]([C@H]4C)[C@@]57OO6)nn3)ccc12 | 10.9 | 8.95 | 9.96 | 3.78 |
| COc1cccc2c1C(=O)c1c(O)c3c(c(O)c1C2=O)C[C@@](O)(C(=O)CO)C[C@@H]3O[C@H]1C[C@H](N)[C@H](O)[C@H](C)O1 [DOXORUBICIN] | 0.25 | 0.24 | 5.98 | 1.07 |
| CCOC(=O)c1cc2ccc(O[C@H]3O[C@@H]4O[C@@]5(C)CC[C@H]6[C@H](C)CC[C@@H]([C@H]3C)[C@@]46OO5)cc2oc1=O | 7.17 | 3.45 | 2.85 | 21.9 |
| Cc1cc(=O)oc2cc(OCCO[C@H]3O[C@@H]4O[C@@]5(C)CC[C@H]6[C@H](C)CC[C@@H]([C@H]3C)[C@@]46OO5)ccc12 | 3.69 | 2.35 | 0.1 | 4.29 |
| Cc1c(Cl)c(=O)oc2cc(OCCCO[C@H]3O[C@@H]4O[C@@]5(C)CC[C@H]6[C@H](C)CC[C@@H]([C@H]3C)[C@@]46OO5)ccc12 | 8.05 | 2.55 | 2.38 | 0.6 |
| Cc1c(C)c2ccc(OCCO[C@H]3O[C@@H]4O[C@@]5(C)CC[C@H]6[C@H](C)CC[C@@H]([C@H]3C)[C@@]46OO5)cc2oc1=O | 57.2 | 12.8 | 12.8 | 57.2 |
| Cc1c(C)c2ccc(OCCn3cc(CCO[C@H]4O[C@@H]5O[C@@]6(C)CC[C@H]7[C@H](C)CC[C@@H]([C@H]4C)[C@@]57OO6)nn3)cc2oc1=O | 14.6 | 3.47 | 52.3 | 56.7 |
| C[C@H]1[C@@H](OCCc2cn(-c3ccc4c(C(F)(F)F)cc(=O)oc4c3)nn2)O[C@@H]2O[C@@]3(C)CC[C@H]4[C@H](C)CC[C@@H]1[C@@]24OO3 | 10.3 | 6.07 | 95.7 | 1.85 |
| C[C@H]1[C@@H](OCCCOc2ccc3c(C(F)(F)F)cc(=O)oc3c2)O[C@@H]2O[C@@]3(C)CC[C@H]4[C@H](C)CC[C@@H]1[C@@]24OO3 | 1.19 | 4.57 | 8.86 | 13.6 |

From ChEMBL document CHEMBL4152206, “Design, synthesis, cytotoxicity and mechanism of novel dihydroartemisinin-coumarin hybrids as potential anti-cancer agents” (Eur J Med Chem, 2018)
